Key:
[1] = biological target: Tyrosine-protein kinase Lck (Homo sapiens, UniProt P06239); assay: Inhibition of LCK (unknown origin) at 30 uM by microfluidic mobility shift assay relative to control
In short: (§1)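 Single-point screen in a 24-enzyme kinase panel using a microfluidic assay. Each compound was tested at […] with ATP at roughly the Km for each enzyme. The pan-AGC inhibitor H-89 served as an internal control on every plate.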

[2] = biological target: Insulin receptor (Homo sapiens) (UniProt P06213); assay: Inhibition of INSR (unknown origin) at 30 uM by microfluidic mobility shift assay relative to control; in short: as §1
[3] = biological target: Tyrosine-protein kinase Fyn (Homo sapiens, UniProt P06241); assay: Inhibition of FYN (unknown origin) at 30 uM by microfluidic mobility shift assay relative to control; in short: as §1
[4] = biological target: Tyrosine-protein kinase ABL1 (Homo sapiens, UniProt P00519); assay: Inhibition of ABL (unknown origin) at 30 uM by microfluidic mobility shift assay relative to control; in short: as §1
[5] = biological target: Glycogen synthase kinase-3 beta (Homo sapiens, UniProt P49841); assay: Inhibition of GSK3beta (unknown origin) at 30 uM by microfluidic mobility shift assay relative to control; in short: as §1
[6] = biological target: Mitogen-activated protein kinase 3 (Homo sapiens, UniProt P27361); assay: Inhibition of ERK1 (unknown origin) at 30 uM by microfluidic mobility shift assay relative to control; in short: as §1
[7] = biological target: Serine/threonine-protein kinase Chk2 (Homo sapiens, UniProt O96017); assay: Inhibition of CHK2 (unknown origin) at 30 uM by microfluidic mobility shift assay relative to control; in short: as §1
[8] = biological target: T1, Serine/threonine-protein kinase Chk1 (Homo sapiens) (UniProt O14757); assay: Inhibition of CHK1 (unknown origin) at 30 uM by microfluidic mobility shift assay relative to control; in short: as §1
T1 sequence (whole entry): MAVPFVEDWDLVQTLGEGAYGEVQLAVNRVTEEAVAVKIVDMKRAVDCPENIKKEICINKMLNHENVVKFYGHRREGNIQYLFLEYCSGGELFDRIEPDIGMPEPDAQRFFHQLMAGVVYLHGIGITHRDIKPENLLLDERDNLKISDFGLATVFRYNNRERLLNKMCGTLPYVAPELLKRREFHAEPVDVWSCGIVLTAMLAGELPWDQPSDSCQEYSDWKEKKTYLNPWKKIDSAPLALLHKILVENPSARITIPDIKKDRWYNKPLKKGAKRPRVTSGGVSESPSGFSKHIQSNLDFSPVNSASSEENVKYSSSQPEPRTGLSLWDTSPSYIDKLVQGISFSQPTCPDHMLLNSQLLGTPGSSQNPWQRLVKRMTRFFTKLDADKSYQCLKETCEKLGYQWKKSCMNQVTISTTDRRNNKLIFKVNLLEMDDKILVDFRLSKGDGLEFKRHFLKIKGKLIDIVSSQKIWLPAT

[9] = biological target: T2, Serine/threonine-protein kinase D2 (Homo sapiens) (UniProt Q9BZL6); assay: Inhibition of PKD2 (unknown origin) at 30 uM by microfluidic mobility shift assay relative to control; in short: as §1
T2 sequence (whole entry): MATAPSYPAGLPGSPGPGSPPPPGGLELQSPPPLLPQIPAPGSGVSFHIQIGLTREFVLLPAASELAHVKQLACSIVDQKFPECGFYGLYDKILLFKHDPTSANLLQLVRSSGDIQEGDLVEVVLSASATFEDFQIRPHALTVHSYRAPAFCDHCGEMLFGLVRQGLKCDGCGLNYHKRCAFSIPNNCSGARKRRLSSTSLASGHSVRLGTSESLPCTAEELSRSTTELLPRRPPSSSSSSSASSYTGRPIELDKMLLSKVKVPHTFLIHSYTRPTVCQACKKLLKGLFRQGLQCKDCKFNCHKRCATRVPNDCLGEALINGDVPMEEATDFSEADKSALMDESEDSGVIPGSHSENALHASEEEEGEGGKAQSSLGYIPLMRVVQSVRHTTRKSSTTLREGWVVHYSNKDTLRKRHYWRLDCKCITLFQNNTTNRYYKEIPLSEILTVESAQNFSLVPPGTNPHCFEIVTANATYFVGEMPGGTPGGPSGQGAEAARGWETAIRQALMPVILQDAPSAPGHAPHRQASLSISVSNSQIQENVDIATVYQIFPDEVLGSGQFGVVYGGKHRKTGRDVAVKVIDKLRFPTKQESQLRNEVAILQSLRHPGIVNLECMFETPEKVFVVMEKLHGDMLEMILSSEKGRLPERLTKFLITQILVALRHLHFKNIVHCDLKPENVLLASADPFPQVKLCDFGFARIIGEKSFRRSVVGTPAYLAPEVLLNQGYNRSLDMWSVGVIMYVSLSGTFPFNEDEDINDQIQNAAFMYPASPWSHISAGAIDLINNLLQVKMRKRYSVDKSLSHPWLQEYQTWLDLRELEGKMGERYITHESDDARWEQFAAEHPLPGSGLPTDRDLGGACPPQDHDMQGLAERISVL

[10] = biological target: T3, MAP kinase-activated protein kinase 5 (Homo sapiens) (UniProt Q8IW41); assay: Inhibition of MAPKAPK5 (unknown origin) at 30 uM by microfluidic mobility shift assay relative to control; in short: as §1
T3 sequence (whole entry): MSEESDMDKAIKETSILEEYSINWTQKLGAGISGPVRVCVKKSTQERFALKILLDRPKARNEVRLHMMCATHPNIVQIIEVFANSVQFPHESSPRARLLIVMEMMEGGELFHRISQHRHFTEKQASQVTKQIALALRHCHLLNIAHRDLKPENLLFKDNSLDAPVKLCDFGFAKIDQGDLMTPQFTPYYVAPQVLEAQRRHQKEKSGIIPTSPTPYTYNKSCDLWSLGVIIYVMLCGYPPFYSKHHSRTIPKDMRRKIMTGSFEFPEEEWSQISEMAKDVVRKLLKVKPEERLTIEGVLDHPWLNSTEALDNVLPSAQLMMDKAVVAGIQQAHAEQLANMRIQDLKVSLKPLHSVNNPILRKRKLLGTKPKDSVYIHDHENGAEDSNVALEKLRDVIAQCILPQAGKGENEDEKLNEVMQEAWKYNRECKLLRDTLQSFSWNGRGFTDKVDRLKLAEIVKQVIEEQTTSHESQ

[11] = biological target: RAC-beta serine/threonine-protein kinase (Homo sapiens, UniProt P31751); assay: Inhibition of AKT2 (unknown origin) at 30 uM by microfluidic mobility shift assay relative to control; in short: as §1
[12] = species: Homo sapiens; assay: Inhibition of PKA (unknown origin) at 30 uM by microfluidic mobility shift assay relative to control; in short: as §1
[13] = biological target: RAC-alpha serine/threonine-protein kinase (Homo sapiens, UniProt P31749); assay: Inhibition of AKT1 (unknown origin) at 30 uM by microfluidic mobility shift assay relative to control; in short: as §1
Chain of RAC-alpha serine/threonine-protein kinase (P31749 whole entry): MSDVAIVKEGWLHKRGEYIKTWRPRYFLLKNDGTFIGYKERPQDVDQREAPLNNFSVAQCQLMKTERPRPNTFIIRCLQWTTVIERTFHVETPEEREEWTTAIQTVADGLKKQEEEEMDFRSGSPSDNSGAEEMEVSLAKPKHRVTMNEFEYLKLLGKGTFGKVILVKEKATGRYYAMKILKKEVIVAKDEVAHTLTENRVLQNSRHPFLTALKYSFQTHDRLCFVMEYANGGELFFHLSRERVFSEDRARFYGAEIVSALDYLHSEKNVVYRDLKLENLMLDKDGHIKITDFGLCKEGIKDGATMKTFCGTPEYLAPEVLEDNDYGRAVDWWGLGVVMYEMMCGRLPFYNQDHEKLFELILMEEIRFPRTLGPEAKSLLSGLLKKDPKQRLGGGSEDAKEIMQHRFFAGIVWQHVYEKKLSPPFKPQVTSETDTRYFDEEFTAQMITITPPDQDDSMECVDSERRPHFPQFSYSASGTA

Chain of Glycogen synthase kinase-3 beta (P49841 whole entry, looked up): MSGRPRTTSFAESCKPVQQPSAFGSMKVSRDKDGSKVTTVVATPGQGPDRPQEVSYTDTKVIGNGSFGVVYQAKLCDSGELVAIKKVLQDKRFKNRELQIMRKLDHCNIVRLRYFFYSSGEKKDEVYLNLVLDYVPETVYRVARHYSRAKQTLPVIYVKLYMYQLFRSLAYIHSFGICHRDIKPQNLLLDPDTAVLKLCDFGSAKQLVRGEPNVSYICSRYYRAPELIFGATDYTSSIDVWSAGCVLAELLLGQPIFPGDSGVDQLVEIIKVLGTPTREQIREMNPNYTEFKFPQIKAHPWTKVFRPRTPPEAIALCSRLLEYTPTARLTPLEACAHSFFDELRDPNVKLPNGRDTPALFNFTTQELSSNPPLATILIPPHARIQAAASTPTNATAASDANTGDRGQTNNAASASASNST
Chain of Insulin receptor (Homo sapiens) (P06213 28-758 limits assumed): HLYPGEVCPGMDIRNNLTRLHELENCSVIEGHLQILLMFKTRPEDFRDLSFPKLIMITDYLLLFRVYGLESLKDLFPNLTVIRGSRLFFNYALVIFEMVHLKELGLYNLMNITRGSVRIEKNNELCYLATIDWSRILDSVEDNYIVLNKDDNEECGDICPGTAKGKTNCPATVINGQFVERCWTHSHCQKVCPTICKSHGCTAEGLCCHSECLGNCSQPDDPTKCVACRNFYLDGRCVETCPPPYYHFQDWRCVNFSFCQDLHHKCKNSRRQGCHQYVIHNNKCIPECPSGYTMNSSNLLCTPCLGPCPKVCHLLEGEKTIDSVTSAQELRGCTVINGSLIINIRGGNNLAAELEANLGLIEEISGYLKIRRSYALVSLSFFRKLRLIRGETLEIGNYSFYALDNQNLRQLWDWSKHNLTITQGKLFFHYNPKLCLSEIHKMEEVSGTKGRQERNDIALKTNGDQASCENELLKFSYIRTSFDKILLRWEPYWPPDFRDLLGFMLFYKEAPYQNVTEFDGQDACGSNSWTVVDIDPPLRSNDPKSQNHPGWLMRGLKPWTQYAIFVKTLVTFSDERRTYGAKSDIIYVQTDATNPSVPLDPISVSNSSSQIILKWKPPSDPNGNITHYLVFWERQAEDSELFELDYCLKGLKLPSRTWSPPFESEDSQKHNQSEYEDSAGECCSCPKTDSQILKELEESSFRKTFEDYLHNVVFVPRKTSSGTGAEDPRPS
Chain of Insulin receptor (Homo sapiens) (P06213 763-1382 limits assumed): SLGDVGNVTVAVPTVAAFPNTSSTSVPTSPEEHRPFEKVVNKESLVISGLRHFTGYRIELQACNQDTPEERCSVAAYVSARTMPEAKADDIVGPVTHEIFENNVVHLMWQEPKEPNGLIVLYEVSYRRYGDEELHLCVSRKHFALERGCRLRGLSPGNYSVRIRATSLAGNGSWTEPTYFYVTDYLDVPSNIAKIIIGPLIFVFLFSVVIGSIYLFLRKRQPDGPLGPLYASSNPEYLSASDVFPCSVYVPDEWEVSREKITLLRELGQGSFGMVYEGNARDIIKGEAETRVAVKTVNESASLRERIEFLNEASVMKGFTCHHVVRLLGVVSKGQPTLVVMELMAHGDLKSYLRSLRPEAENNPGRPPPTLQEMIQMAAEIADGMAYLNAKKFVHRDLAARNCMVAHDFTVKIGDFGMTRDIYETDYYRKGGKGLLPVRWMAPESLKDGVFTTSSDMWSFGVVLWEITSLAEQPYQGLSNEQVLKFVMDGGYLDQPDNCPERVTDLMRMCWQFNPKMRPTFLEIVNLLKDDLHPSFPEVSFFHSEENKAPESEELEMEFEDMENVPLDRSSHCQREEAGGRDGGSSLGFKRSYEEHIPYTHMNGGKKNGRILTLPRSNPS
Chain of Serine/threonine-protein kinase Chk2 (O96017 whole entry): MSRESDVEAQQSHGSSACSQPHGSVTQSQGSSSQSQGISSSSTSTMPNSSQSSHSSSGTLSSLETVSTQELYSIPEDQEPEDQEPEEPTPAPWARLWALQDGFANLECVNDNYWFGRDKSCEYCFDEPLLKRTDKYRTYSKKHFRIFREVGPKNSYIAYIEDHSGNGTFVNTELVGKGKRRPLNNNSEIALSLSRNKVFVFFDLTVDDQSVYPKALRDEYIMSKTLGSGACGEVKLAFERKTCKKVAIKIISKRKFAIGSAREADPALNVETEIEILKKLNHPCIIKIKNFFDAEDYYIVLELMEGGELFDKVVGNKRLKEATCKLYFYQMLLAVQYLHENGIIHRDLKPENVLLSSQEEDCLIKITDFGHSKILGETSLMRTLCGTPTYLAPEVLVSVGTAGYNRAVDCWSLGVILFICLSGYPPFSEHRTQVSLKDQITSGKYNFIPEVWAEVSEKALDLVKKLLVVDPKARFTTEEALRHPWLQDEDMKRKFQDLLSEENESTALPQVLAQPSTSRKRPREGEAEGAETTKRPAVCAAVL
Chain of Mitogen-activated protein kinase 3 (P27361 whole entry): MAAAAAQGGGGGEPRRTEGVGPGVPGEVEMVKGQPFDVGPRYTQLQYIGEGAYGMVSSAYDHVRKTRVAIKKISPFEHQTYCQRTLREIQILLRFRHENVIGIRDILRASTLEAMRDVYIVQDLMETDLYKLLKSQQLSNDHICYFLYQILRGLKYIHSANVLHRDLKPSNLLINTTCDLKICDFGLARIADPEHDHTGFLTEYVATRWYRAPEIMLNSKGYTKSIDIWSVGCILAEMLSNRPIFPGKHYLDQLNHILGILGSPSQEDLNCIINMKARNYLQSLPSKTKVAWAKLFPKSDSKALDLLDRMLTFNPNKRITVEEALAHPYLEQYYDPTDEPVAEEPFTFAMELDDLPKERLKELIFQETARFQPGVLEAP
Chain of Tyrosine-protein kinase ABL1 (P00519 whole entry): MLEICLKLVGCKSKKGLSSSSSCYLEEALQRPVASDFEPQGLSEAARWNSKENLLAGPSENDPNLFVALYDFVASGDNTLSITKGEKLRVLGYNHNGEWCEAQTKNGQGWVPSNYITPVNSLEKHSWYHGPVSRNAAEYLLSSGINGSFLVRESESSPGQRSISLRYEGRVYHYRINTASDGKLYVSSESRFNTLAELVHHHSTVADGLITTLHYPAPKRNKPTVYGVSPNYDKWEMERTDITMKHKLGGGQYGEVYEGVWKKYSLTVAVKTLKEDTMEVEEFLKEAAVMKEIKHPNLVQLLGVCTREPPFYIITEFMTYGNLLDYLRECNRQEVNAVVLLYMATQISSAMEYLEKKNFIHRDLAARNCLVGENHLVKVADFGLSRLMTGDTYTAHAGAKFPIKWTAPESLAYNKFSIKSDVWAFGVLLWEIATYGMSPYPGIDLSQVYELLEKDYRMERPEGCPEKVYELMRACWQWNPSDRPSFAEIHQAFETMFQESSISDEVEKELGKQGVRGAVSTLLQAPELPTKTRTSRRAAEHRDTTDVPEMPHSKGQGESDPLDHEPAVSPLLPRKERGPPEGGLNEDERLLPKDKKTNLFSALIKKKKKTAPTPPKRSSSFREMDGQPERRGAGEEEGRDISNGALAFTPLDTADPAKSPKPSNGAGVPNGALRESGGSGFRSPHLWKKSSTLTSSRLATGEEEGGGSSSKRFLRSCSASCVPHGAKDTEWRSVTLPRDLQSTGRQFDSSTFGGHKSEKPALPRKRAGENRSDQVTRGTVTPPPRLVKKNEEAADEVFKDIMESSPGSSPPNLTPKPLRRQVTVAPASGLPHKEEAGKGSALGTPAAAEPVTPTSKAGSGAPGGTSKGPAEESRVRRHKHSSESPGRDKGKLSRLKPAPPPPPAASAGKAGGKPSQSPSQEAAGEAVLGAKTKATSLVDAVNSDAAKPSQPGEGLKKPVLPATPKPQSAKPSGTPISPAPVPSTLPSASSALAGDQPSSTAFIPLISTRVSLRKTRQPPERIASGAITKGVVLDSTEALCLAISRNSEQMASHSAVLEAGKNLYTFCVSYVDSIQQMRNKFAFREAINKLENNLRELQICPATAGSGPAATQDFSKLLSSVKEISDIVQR
Chain of RAC-beta serine/threonine-protein kinase (P31751 whole entry): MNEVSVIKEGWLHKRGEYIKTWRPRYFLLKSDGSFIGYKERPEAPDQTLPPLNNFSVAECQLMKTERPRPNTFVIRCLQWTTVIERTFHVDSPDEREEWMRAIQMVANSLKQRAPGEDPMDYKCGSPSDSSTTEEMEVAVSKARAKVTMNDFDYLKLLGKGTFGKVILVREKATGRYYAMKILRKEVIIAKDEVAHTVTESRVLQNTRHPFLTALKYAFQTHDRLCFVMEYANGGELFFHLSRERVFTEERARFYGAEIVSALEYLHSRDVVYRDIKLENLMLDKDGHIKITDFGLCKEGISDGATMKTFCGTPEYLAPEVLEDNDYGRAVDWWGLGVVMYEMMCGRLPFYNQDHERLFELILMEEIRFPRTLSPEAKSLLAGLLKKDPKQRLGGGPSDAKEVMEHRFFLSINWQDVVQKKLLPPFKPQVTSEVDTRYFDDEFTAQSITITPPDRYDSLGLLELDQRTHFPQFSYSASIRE

For `c1ccc(C2CCC3(CCN(c4ncnc5[nH]cnc45)CC3)NC2)cc1` (stereo not given), which inhibition [1] is on record?
Its inhibition is 62%.

What about the inhibition [2] of the same molecule?
Its inhibition is 31%.

What about the inhibition [3] of the same molecule?
Its inhibition is 18%.

What about the inhibition [4] of the same molecule?
The inhibition was 51%.

And the inhibition [5]?
The inhibition was 21%.

What about the inhibition [6] of the same molecule?
The inhibition was 26%.

And the inhibition [7]?
Its inhibition is 44%.

And the inhibition [8]?
Its inhibition is 69%.

And the inhibition [9]?
Its inhibition is 33%.

And the inhibition [10]?
The inhibition was 23%.

And the inhibition [11]?
Its inhibition is 41%.

What about the inhibition [12] of the same molecule?
Its inhibition is 96%.

And the inhibition [13]?
Its inhibition is 85%.

Which inhibition [1] does the source give for `O=S(=O)(c1cccc2cnccc12)N1CCC2(CCCNC2)CC1` here?
Its inhibition is 9%.

What about the inhibition [2] of the same molecule?
Its inhibition is 6%.

And the inhibition [3]?
The inhibition was 11%.

What about the inhibition [4] of the same molecule?
Its inhibition is 0%.

And the inhibition [5]?
The inhibition was 5%.

What about the inhibition [6] of the same molecule?
The inhibition was 0%.

What about the inhibition [7] of the same molecule?
The inhibition was 65%.

And the inhibition [8]?
Its inhibition is 8%.

What about the inhibition [9] of the same molecule?
Its inhibition is 15%.

And the inhibition [10]?
Its inhibition is 11%.

And the inhibition [11]?
Its inhibition is 14%.

What about the inhibition [12] of the same molecule?
The inhibition was 77%.

And the inhibition [13]?
Its inhibition is 0%.

Which inhibition [1] does the source give for `O=C(O)C1CCC2(CCN(c3ncnc4[nH]cnc34)CC2)NC1` (racemic) here?
Its inhibition is 15%.

What about the inhibition [2] of the same molecule?
The inhibition was 44%.

What about the inhibition [3] of the same molecule?
The inhibition was 5%.

And the inhibition [4]?
Its inhibition is 2%.

What about the inhibition [5] of the same molecule?
Its inhibition is 28%.

And the inhibition [6]?
The inhibition was 36%.

And the inhibition [7]?
Its inhibition is 2%.

What about the inhibition [8] of the same molecule?
Its inhibition is 0%.

And the inhibition [9]?
Its inhibition is 44%.

And the inhibition [10]?
Its inhibition is 0%.

And the inhibition [11]?
Its inhibition is 17%.

And the inhibition [12]?
The inhibition was 78%.

And the inhibition [13]?
The inhibition was 40%.

`OC1CCNC2(CCN(c3ncnc4[nH]cnc34)CC2)C1` (racemic) was tested. Which inhibition [1] did it give?
Its inhibition is 14%.

What about the inhibition [2] of the same molecule?
The inhibition was 0%.

What about the inhibition [3] of the same molecule?
The inhibition was 28%.

And the inhibition [4]?
Its inhibition is 23%.

And the inhibition [5]?
The inhibition was 19%.

What about the inhibition [6] of the same molecule?
The inhibition was 28%.

What about the inhibition [7] of the same molecule?
Its inhibition is 44%.

What about the inhibition [8] of the same molecule?
The inhibition was 80%.

And the inhibition [9]?
The inhibition was 23%.

And the inhibition [10]?
The inhibition was 32%.

What about the inhibition [11] of the same molecule?
Its inhibition is 59%.

What about the inhibition [12] of the same molecule?
The inhibition was 98%.

And the inhibition [13]?
The inhibition was 94%.

What does the source list for `c1nc(N2CCC3(CCCNC3)CC2)c2nc[nH]c2n1`?
inhibition [1]: 64%; inhibition [2]: 4%; inhibition [3]: 63%; inhibition [4]: 82%; inhibition [5]: 49%; inhibition [6]: 55%; inhibition [7]: 72%; inhibition [8]: 97%; inhibition [9]: 91%; inhibition [10]: 51%; inhibition [11]: 87%; inhibition [12]: 100%; inhibition [13]: 98%

— ChEMBL document CHEMBL2417369, “Synthesis and evaluation of heteroaryl substituted diazaspirocycles as scaffolds to probe the ATP-binding site of protein kinases” (Bioorg Med Chem, 2013)
